An excerpt weighted towards active compounds, which were near 0.97% of everything screened.
APOBEC3A inh = inhibitors of human APOBEC3A DNA deaminase | P31941 | recombinant A3A, FAM/TAMRA ssDNA deamination fluorescence | inhibition, % at 20 µM | 330,000 compounds, 0.41% hits;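 active = at least 40% inhibition at 20 µM here, with at most 30% in a related deaminase screen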;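 also: plate controls were A3A with DMSO for no effect and wells lacking A3A enzyme for full effect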
Target sequence (P31941 whole entry, looked up): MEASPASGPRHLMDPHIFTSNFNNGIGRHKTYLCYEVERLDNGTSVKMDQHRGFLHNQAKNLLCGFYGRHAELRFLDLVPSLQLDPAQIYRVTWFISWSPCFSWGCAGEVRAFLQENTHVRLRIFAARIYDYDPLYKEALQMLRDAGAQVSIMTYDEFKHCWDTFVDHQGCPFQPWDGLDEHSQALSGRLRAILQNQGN
UCH37 DUB inh = human UCH37 deubiquitinating enzyme inhibition. Q9Y5K5. inhibition, % (no concentration beside the values). 330,000 compounds, 0.33% hits. purified proteasome/UCH37, Ub-AMC cleavage fluorescence;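 active = mean inhibition over replicate wells above about 20%, limit read from the data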;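 also: 0% = compound-free wells with enzyme and 100% = wells lacking proteasome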
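Reagent: Ub-AMC substrate; assay system: Proteasome-associated human UCH37 deubiquitinase; controls: no-proteasome and no-compound wells; read-out: % inhibition of Ub-AMC cleavage fluorescence; timing: 30 min preincubation with enzyme, 25 min cleavage at room temperature; signal: AMC fluorescence from Ub-AMC cleavage, excitation 355 nm, emission 460 nm; buffer or medium: Tris-HCl pH 7.4 plus ovalbumin, ATP-MgCl2, DTT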
APOBEC3G inh = APOBEC3G (human) deaminase inhibition. Q9HC16. 330,000 compounds, 0.28% hits. recombinant A3G, ssDNA deamination FAM/TAMRA fluorescence. inhibition, % at 20 µM;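 active = inhibition of at least 40% at 20 µM, with no more than 30% in the related APOBEC3A deaminase screen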;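 also: plate controls were DMSO wells with A3G for no effect and wells lacking A3G enzyme for full effect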
JMJD2C inh = blocks human GASC-1 demethylase activity; GST-JMJD2C(1-420) H3K9me3 demethylation, DELFIA europium; inhibition, % at 2.35 µM; 330,000 compounds, 0.069% hits; AID 2099;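 active = more than half of a compound's replicate wells show inhibition beyond 50%, single wells judged on their own value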;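 also: signal counts dimethyl H3K9 product captured on neutravidin plate; 0% = median of DMSO wells and 100% = 0.3 times that DMSO median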
APOBEC3A confirm = confirmation of human APOBEC3A DNA deaminase inhibitors; shares compounds with APOBEC3A inh; recombinant A3A, ssDNA deaminase UDG fluorescence assay; inhibition, % at 20 µM; 1,400 compounds, 63% hits;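 active = inhibition reaching a set limit, 80% of the first screen's cutoff, at 20 µM in any replicate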;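 also: plate controls were DMSO wells with A3A for no effect and wells lacking A3A enzyme for full effect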
UDG A3A counter = counter-screen for APOBEC3A inhibitors: UDG | shares compounds with APOBEC3A inh | UDG counterscreen, FAM/TAMRA uracil oligo fluorescence | inhibition, % at 20 µM | 1,000 tested, under 10 active; call rule not given here
* hit, by the source's call; nt = no result shown.

SMILES	APOBEC3A inh	UCH37 DUB inh	APOBEC3G inh	JMJD2C inh	APOBEC3A confirm	others
CC(C)c1c(C(=O)NN=Cc2ccc(Cl)cc2Cl)nnn1-c1nonc1N	nt	0	nt	nt	nt
CCOC(=O)/C(=C\C=C1/Sc2ccccc2N1CC)C(C)=O	nt	15	nt	5	nt
CN(C)c1ccc(/C=C/c2ccc3c4ccccc4ccc3[n+]2-c2ccccc2)cc1	nt	-4	nt	nt	nt
N=C(N)Cc1ccccc1Sc1ccccc1	42*	3	1	-7	1
CC(=O)OCCn1c(C)[n+](CCOC(C)=O)c2cc(Cl)c(Cl)cc21	82*	1	14	1	81*	UDG A3A counter=-1
O=C(CCS(=O)(=O)c1ccccc1)Nc1nc(-c2cccs2)cs1	-5	3	-9	1	nt
Cc1cccc(C(=O)N[C@H](C(=O)OCc2cc(=O)n3c(n2)sc2ccccc23)C(C)C)c1	43*	-1	19	6	53*	UDG A3A counter=3
CCCCCCCn1c2c(c(=N)c3ccccc31)CCC2	74*	2	21	1	78*	UDG A3A counter=-2
Nc1cc(S(=O)(=O)Nc2ccccc2Cl)ccc1N1CCCC1	-3	5	-3	13	nt
S=c1[nH]nc(COc2ccccc2)n1N=Cc1cccc(Cl)c1Cl	nt	4	nt	nt	nt
Cc1c(C=NNC(=O)CNc2ccccc2)c2ccccn2c1C(=O)c1ccccc1	nt	1	nt	nt	nt
O=C(O)CC1SC(=NN=Cc2ccccc2O)N(c2ccc(O)cc2)C1=O (stereo not given)	nt	7	nt	nt	nt
O=C(CCC(=O)Nc1cc(C(F)(F)F)ccc1Cl)NN=Cc1cc([N+](=O)[O-])ccc1O	nt	3	nt	nt	nt
CCOc1cc(N2CCOCC2)c(OCC)cc1NC(=O)c1cc(S(=O)(=O)N2CCOCC2)ccc1Cl	2	2	-6	nt	nt
CCn1c(SCC(=O)N2CCN(c3ccc(F)cc3)CC2)nc2ccccc2c1=O	3	6	0	1	nt
COc1ccccc1NC(=O)c1cc[n+](C)cc1	86*	1	10	0	64*	UDG A3A counter=2
Cc1nc2ccc(NC(=O)c3cc(S(=O)(=O)N4CCOCC4)ccc3C)cc2s1	2	1	-4	2	nt
COc1ccc(-c2coc3cc(O)cc(O)c3c2=O)cc1OC	2	4	-3	-8	nt
COc1cc(/C=C/c2cc[n+](C)cc2)ccc1OCC(=O)Nc1ccccc1	66*	-40	8	-3	79*	UDG A3A counter=3
CC(C)N1C(=O)CC2(CC[N+](C)(CCOC(=O)C(c3ccccc3)c3ccccc3)CC2)C1=O (stereo not given)	60*	1	18	14	27*	UDG A3A counter=5
O=C1NCC(c2ccccc2)C1C(=O)NN=Cc1ccc(-c2cccc(Cl)c2Cl)o1 (stereo not given)	nt	3	nt	nt	nt
O=C(NN=Cc1cc2c(cc1Cl)OCO2)c1ccncc1	nt	0	nt	nt	nt
CCc1noc(C)c1C(=O)N(CCOC)c1c(N)n(CC(C)C)c(=O)[nH]c1=O	43*	0	6	7	2
CCOc1ccc(-c2nc(=S)[nH][nH]2)cc1	-7	0	30	-2	nt
COC(=O)c1ccccc1NC(=O)c1noc2c1CCC2	59*	1	23	-3	47*
SMILES	APOBEC3A inh	UCH37 DUB inh	APOBEC3G inh	JMJD2C inh	APOBEC3A confirm	others
CC1=CC(C)(C)[N+](C)(C)c2ccccc21	77*	3	14	11	72*	UDG A3A counter=-35
CC1CCN(C(=O)CCc2ccc(S(=O)(=O)NC(C)C)cc2)CC1	51*	1	-3	-9	-7	UDG A3A counter=-3
Cc1nc2nc(C)n(-c3ccccc3)c2s1	48	3	30	-10	47*	UDG A3A counter=-2
N#C/C(=C\c1c[nH]c2ccccc12)C(=O)NCC1CCCO1 (stereo not given)	63*	7	22	-1	64*	UDG A3A counter=2
COCc1cc(C)nc(OCC(=O)NN=Cc2ccc(-c3cc([N+](=O)[O-])ccc3Cl)o2)c1C#N	nt	2	nt	nt	nt
CCn1c(C)[n+](CC(O)COCC2CC=CCC2)c2ccccc21 (stereo not given)	66*	4	29	-4	75*	UDG A3A counter=-2
O=C(OCc1cc(=O)n2c(n1)sc1ccccc12)c1ccc(O)cc1	21	-13	10	-10	nt
CCSc1ccc2cc(OC)ccc2[n+]1CC	78*	-50	28	-1	70*	UDG A3A counter=-3
O=C(NN=C1CCc2ccccc21)c1ccncc1	nt	-1	nt	nt	nt
O=C(NN=Cc1c(Cl)nc2ccccn2c1=O)c1cccnc1	nt	-13	nt	nt	nt
